# Assay outcomes as filed in PubChem.
# In the library only some 3.5% were active in any assay of this set; here they are far more common.
# MITF TRPM1 HTS: MITF TRPM1 promoter activation in melanoma cells | SK-MEL-5 TRPM1-promoter luciferase, 24 h; % of positive control, neutral wells = 0 | 0.75% of 300,000 active | activation, % at 12.5 µM;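 active = mean activation of at least 80% with every replicate also reaching 80%; inconclusive = mean reaches 80% but some replicate falls short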;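 note: 0% = neutral control wells and 100% = parthenolide positive control wells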
# Wnt act: activates Wnt/beta-catenin signaling in a reporter cell assay. activation, % at 9.35 µM. activator, plate reader. 1.2% of 300,000 active. AID 743398; in the data active = activation above about 30%, passing the limit was not always enough; inconclusive = no clear call, values can overlap the other calls;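 note: 0% = neutral control wells and 100% = positive control wells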
# ERAP1 inh: ERAP1 (human) enzyme inhibition; Q9NZ08; recombinant ERAP1, Leu-AMC fluorescence, 60 min; inhibition, % at 10.7 µM; 0.15% of 340,000 active; AID 652197;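 active = mean replicate inhibition of at least 30%, or all replicates individually reaching that 30% level; inactive = mean below 30% and not every replicate reaching it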;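 note: 0% = neutral control wells and 100% = L-leucinethiol positive control wells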
# HIV Env fusion: inhibitors of HIV Env-mediated cell fusion. HeLa-JRFL Env/CEM21 cell fusion, luciferase. inhibition, % at 12.3 µM. 1.1% of 360,000 active. AID 651610;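 active = mean replicate inhibition score of at least 50 and every replicate individually at or above 50; inconclusive = only one of the two criteria met; inactive = mean below 50 and not all replicates reaching 50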;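 note: 0% = plate neutral controls and 100% = maraviroc near 300 nM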
# Cneo AK release: causes C. neoformans cell lysis. adenylate kinase release luminescence, 4 h; normalised: neutral wells 0, clomiphene wells 100. lysis activity, % at 15 µM. 0.2% of 360,000 active;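 active = mean lysis activity across replicates of at least 80%, whatever share of replicates individually reach that level; inactive = mean lysis activity below 80%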
#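 Assay system: log-phase C. neoformans yeast / Quantity: yeast cell density of 5 × 10^6 cells/mL / Medium: fresh YPD growth medium / Compound: single dose / Timing: static 4 h at 37 °C with compound, 1 h detection / Measured by: adenylate kinase release luminescence / Read-out: lysis from increased AK signal / Benchmarks: Clomiphene as positive lysis control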
# esBAF inh: SWI/SNF esBAF complex inhibition; mouse ES cells, Bmi1-luciferase knock-in reporter, 24 h; 100% = twice the neutral-well signal; reporter increase, % at 12.5 µM; 2% of 350,000 active; AID 602393; in the data active = activation above about 40%; inconclusive = no clear call, values can overlap the other calls;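 note: 0% = median of the plate's neutral control wells and 100% = double that signal; a rise in the Bmi1 reporter signal indicates esBAF inhibition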
# Starred values were filed as active, the others as inactive; ? = inconclusive; . = no result given; [ ] = remark or other dose.
SMILES,MITF TRPM1 HTS,Wnt act,ERAP1 inh,HIV Env fusion,Cneo AK release,esBAF inh
O=C(Nc1ccncc1)c1ccc2ncsc2c1,28.7,-1.8,-1.5,0.9,1.0,70.8*
C[C@@H]1CN([C@@H](C)CO)C(=O)Cc2cc(NC(=O)Nc3ccc(C(F)(F)F)cc3)ccc2O[C@H]1CN(C)Cc1ccccc1,.,.,2.3,24.3[16.7 µM],1.1,1.0
C=CCS/C(=N\n1cnc2ccccc2c1=O)N1CCCCC1,26.4,.,.,.,5.8,52.8*
Cc1cc(NC(=O)CS(=O)(=O)c2cn(Cc3ccccc3Cl)c3ccccc23)no1,0.0,-0.9,.,89.9*,5.6,3.0
O=C(Nc1nccs1)c1ccc(COc2ccc(F)cc2)o1,50.5,24.0,.,-33.6,0.1,60.5*
Cc1ccccc1S(=O)(=O)N(C)C[C@@H]1OCc2cn(nn2)CCCC(=O)N([C@H](C)CO)C[C@@H]1C,.,.,.,12.9[16.7 µM],4.6,3.2
Cc1cc(Br)ccc1OCC(=O)N1CCCCCC1,11.3,.,.,-189.7,-0.1,18.2
Nc1nc(Cl)cc(N2CCCC2)n1,5.5,0.4,2.1,1.9,8.3,-2.0
O=C(COC(=O)c1ccccc1F)NC1CCCC1,-7.7,2.5,-3.1,18.9,-2.0,2.1
CCC(CC)c1nnc(NC(=O)c2ccc3ccccc3n2)s1,11.3,.,.,.,-2.4,53.0*
CC(=O)N1CCCCN2[C@H](CO)[C@@H](c3ccc(-c4ccncc4)cc3)[C@@H]2C1,.,.,1.5,.,-20.6,2.6
COC(=O)C[C@H]1C[C@H]2c3cc(NC(=O)C4CCC4)ccc3O[C@H]2[C@@H](CO)O1,.,.,-0.1,-5.9[16.7 µM],-13.3,5.3
O=C(NCCOc1ccccc1)c1cc2ccccc2o1,102.4*,14.9,.,-60.8,7.3,13.3
OC(c1ccccc1)c1nc(-c2ccccc2)cs1 (stereo unspecified),.,1.4,4.2,-23.3,-19.2,52.4*
COc1ccc(C(=O)Nc2ccc3[nH]ncc3c2)cc1,.,0.4,-2.0,-18.7,0.1,-14.6
Cc1ccc(N/C=C/c2onc(C)c2[N+](=O)[O-])cc1,113.4*,39.6*,-3.1,-150.8,4.6,-10.0
COc1cccc(S(=O)(=O)N(C)C[C@@H]2OCc3ccccc3-c3c(n(C)c4ccccc34)C(=O)N([C@H](C)CO)C[C@@H]2C)c1,.,.,-3.2,55.3*[16.7 µM],-2.8,1.5
COc1cc(/C=C/C(=O)OCC(=O)N2CCC(C)CC2)ccc1O,3.8,0.5,2.4,.,1.7,-4.1
CCCNC(=O)N1C[C@@H]2[C@H](c3ccccc31)[C@H](CO)N2Cc1ccc(OC)cc1,.,.,0.2,.,100.6*,-5.2
O=C(NC1CCCC1)c1cc2nc(-c3ccccc3)cc(-c3ccccc3)n2n1,-5.3,0.3,.,18.2,0.9,.
C[C@H]1CN([C@@H](C)CO)C(=O)Cc2cc(NS(=O)(=O)c3ccc(F)cc3)ccc2O[C@H]1CN(C)C(=O)Nc1ccc(F)cc1,.,.,-2.6,13.6[16.7 µM],-3.0,-5.9
CC(C)(C)OC(=O)N1CCN(C(=O)Nc2ccc3c(c2)OCCO3)CC1,7.9,12.0,0.3,19.5,-1.9,47.8*
COc1ccc(C(=O)CC(=O)C(=O)Nc2cccc(F)c2)cc1,-2.7,2.2,1.0,6.5,-1.7,10.3
CCCC(=O)N(Cc1cc(=O)[nH]c2ccccc12)c1ccc(C)cc1C,-5.8,-3.7,1.2,0.1,1.7,-5.9
CN(C)c1ccc(-c2nnn(Cc3ccccc3Br)n2)cc1,55.5,8.5,-1.0,.,-1.5,93.7*
C[C@@H]1CN([C@H](C)CO)C(=O)c2cc(NC(=O)c3ccccc3)ccc2O[C@@H](C)CCCCO[C@H]1CN(C)S(=O)(=O)c1ccc(Cl)cc1,.,.,1.0,12.9[16.7 µM],3.2,-0.7
C[C@@H]1CN([C@H](C)CO)C(=O)c2cc(NS(C)(=O)=O)ccc2O[C@H]1CN(C)S(=O)(=O)c1ccc(F)cc1,.,.,0.4,.,-3.2,-1.0
CC(C)C#Cc1cnc2c(c1)C(=O)N([C@H](C)CO)C[C@H](C)[C@H](CN(C)C(=O)c1cccc(F)c1)O2,.,.,-0.1,-6.0[16.7 µM],3.1,-5.7
NC(Cc1ccc(C(F)(F)F)cc1)c1csc(NC(=O)Nc2ccccc2)n1 (stereo unspecified),.,-2.9,-1.2,77.7*,-2.0,-7.9
